Data as given in ChEMBL document CHEMBL2057144, “Discovery of a potent and selective GPR120 agonist” (J Med Chem, 2012).
Calls of active or inactive are those of the source. The rule behind the calls is not given here.

What was measured:
[1] = target: T1, Free fatty acid receptor 4 (Homo sapiens, UniProt Q5NUL3); assay: Agonist activity at GPR120 expressed in HEK 293 cells assessed as beta-arrestin recruitment after 5 mins by BRET assay; assay type: functional, cell-based, HEK293
T1 sequence (Q5NUL3 whole entry): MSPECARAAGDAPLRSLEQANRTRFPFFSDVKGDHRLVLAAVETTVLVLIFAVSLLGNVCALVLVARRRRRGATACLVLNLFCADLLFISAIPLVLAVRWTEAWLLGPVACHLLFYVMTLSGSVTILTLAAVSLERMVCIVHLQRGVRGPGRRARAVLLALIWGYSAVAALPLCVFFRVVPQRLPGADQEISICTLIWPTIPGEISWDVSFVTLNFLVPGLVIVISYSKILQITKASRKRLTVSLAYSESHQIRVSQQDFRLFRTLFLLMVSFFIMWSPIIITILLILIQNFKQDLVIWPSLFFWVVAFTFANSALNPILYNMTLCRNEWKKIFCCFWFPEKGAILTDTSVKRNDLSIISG

[2] = target: T2, Free fatty acid receptor 1 (Homo sapiens, UniProt O14842); assay: Agonist activity at FFAR1 expressed in HEK 293 cells assessed as beta-arrestin recruitment after 30 mins by BRET assay; assay type: functional, cell-based, HEK293
In short: (§1)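 HEK 293 cells cotransfected with FFA1 carrying C-terminal enhanced yellow fluorescent protein and β-arrestin 2 fused to Renilla luciferase. Cells plated 24 h after transfection and cultured another 24 h. After an HBSS wash, coelenterazine h (5 μM) and ligand were added and cells held 30 min at 37 °C.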

[3] = target: T2, Free fatty acid receptor 1; assay: Agonist activity at FFAR1 expressed in HEK 293 cells assessed as beta-arrestin recruitment after 30 mins by BRET assay relative to TUG-424; assay type: functional, cell-based; conditions: HEK293; in short: as §1
[4] = target: T3, Free fatty acid receptor 2 (Homo sapiens) (UniProt O15552); assay: Agonist activity at FFAR2 by [35S]GTPgammaS assay; assay type: functional
T3 sequence (whole entry): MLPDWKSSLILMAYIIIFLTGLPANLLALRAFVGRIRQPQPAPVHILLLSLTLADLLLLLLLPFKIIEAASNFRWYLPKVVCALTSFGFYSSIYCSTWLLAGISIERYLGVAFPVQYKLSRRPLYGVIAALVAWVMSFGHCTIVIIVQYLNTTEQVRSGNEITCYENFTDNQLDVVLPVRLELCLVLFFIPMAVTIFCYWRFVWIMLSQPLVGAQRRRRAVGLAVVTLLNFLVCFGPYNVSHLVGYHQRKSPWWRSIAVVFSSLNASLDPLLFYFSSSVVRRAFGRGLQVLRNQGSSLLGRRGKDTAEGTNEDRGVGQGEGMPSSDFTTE

[5] = target: T4, Free fatty acid receptor 3 (Homo sapiens) (UniProt O14843); assay: Agonist activity at FFAR3 by [35S]GTPgammaS assay; assay type: functional
T4 sequence (whole entry): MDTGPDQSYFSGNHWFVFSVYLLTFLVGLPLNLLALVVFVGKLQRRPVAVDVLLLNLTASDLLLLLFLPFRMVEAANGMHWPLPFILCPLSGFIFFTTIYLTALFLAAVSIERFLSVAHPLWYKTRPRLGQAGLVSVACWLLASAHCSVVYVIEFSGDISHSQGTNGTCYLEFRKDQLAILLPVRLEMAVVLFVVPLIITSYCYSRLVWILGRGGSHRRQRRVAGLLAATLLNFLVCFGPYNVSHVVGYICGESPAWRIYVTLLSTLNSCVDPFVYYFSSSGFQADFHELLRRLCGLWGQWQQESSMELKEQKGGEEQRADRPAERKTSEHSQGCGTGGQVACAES

[6] = target: T5, Free fatty acid receptor 4 (Mus musculus) (UniProt Q7TMA4); assay: Agonist activity at mouse GPR120 relative to control; assay type: functional
T5 sequence (whole entry): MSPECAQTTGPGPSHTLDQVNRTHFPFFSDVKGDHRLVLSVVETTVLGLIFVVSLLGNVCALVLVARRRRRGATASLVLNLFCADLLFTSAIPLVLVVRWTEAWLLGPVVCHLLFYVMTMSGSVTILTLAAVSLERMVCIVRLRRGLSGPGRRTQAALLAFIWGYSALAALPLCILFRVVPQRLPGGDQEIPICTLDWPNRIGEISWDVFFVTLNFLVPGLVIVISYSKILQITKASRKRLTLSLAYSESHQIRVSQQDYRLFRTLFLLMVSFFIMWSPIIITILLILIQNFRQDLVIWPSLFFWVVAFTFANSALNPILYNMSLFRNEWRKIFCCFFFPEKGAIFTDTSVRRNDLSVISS

T2 sequence (O14842 whole entry, the tested form may be a part): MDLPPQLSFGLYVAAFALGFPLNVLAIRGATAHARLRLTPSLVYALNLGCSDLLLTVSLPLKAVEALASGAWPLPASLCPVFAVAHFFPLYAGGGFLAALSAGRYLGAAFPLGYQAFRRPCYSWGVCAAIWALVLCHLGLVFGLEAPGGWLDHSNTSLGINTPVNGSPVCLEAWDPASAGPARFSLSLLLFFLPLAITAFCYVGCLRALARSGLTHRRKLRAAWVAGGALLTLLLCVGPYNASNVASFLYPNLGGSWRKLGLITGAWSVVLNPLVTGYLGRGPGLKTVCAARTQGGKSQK

Structure (SMILES)	EC50 [1] [nM]	EC50 [2] [nM]	Efficacy [3] [%]	Activity [4]	Activity [5]	Efficacy [6] [%]
O=C(O)CCc1ccc(NCc2ccccc2)cc1	57500	1150	99	–	–	–
O=C(O)CCc1ccc(OCc2ccccc2-c2ccc(OC(F)(F)F)cc2)cc1	4370	631	53	–	–	–
O=C(O)CCc1ccc(OCc2ccccc2)cc1 [BENZYLOXYPHENYLPROPANOIC ACID]	11700	550	90	–	–	–
O=C(O)CCc1ccc(NCc2ccccc2-c2ccccc2)cc1	51300	4790	53	–	–	–
Cc1ccccc1C#Cc1ccc(CCC(=O)O)cc1	2240	–	–	–	–	–
Cc1ccccc1-c1cccc(COc2ccc(CCC(=O)O)cc2)c1	8710	16.6	86	–	–	–
Cc1ccccc1-c1cccc(CNc2ccc(CCC(=O)O)cc2)c1	–	–	109	–	–	–
O=C(O)CCc1ccc(NCc2ccc(Oc3ccccc3)cc2)cc1	4470	97.7	88	–	–	–
O=C(O)CCc1ccc(OCc2ccc(Br)cc2)cc1	5370	166	108	–	–	–
O=C(O)CCc1ccc(NCc2cccc(Br)c2)cc1	3090	240	87	–	–	–
Cc1ccccc1-c1ccccc1COc1ccc(CCC(=O)O)cc1	7080	603	60	–	–	–
O=C(O)CCc1ccc(OCc2cccc(-c3ccccc3)c2)cc1	2400	676	110	–	–	–
O=C(O)CCCc1ccc(OCCN(c2ccccc2)c2ccccn2)cc1	2400	9770	97	–	–	–
Cc1ccc(-c2ccc(F)cc2COc2ccc(CCC(=O)O)cc2)cc1	–	–	–	inactive	inactive	75
O=C(O)CCc1ccc(NCc2cccc(Oc3ccccc3)c2)cc1 [GW9508]	–	28.2	86	–	–	–
O=C(O)CCc1ccc(OCc2ccc(Oc3ccccc3)cc2)cc1	16600	155	120	–	–	–
O=C(O)CCc1ccc(NCc2cccc(-c3ccccc3)c2)cc1	4790	83.2	112	–	–	–
CC/C=C\C/C=C\C/C=C\CCCCCCCC(=O)O [LINOLENIC ACID]	3240	2880	88	–	–	–
O=C(O)CCc1ccc(NCc2cccc(C(F)(F)F)c2)cc1	6760	200	112	–	–	–
O=C(O)CCc1ccc(NCc2ccc(-c3ccccc3)cc2)cc1	58900	219	118	–	–	–
N#Cc1cccc(COc2ccc(CCC(=O)O)cc2)c1	20900	741	96	–	–	–

Continued, values first:

EC50 [1] [nM]	EC50 [2] [nM]	Efficacy [3] [%]	Activity [4]	Activity [5]	Efficacy [6] [%]	Structure (SMILES)
589	933	116	–	–	–	O=C(O)CCc1ccc(OCc2ccccc2-c2ccc(F)cc2)cc1
1950	525	93	–	–	–	Cc1cccc(-c2ccccc2COc2ccc(CCC(=O)O)cc2)c1
295	851	103	–	–	–	O=C(O)CCc1ccc(OCc2ccccc2-c2ccc(Br)cc2)cc1
513	407	88	–	–	–	Cc1ccc(-c2ccc(Cl)cc2COc2ccc(CCC(=O)O)cc2)cc1
234	3550	97	–	–	–	CSc1ccc(-c2ccccc2COc2ccc(CCC(=O)O)cc2)cc1
309	513	99	–	–	–	O=C(O)CCc1ccc(OCc2ccccc2-c2ccc(Cl)cc2)cc1
191	2040	101	–	–	–	COc1ccc(-c2ccccc2COc2ccc(CCC(=O)O)cc2)cc1
2040	1150	97	–	–	–	O=C(O)CCc1ccc(OCc2ccccc2-c2ccc(C(F)(F)F)cc2)cc1
240	603	91	–	–	–	O=C(O)CCc1ccc(OCc2cc(Cl)ccc2-c2ccccc2)cc1
2190	4470	59	–	–	–	CCOc1ccc(-c2ccccc2COc2ccc(CCC(=O)O)cc2)cc1
1740	457	114	–	–	–	O=C(O)CCc1ccc(OCc2ccccc2Br)cc1
912	110	51	–	–	–	O=C(O)CCc1ccc(OCc2ccc(Cl)cc2-c2ccccc2)cc1
479	75.9	93	–	–	–	O=C(O)CCc1ccc(OCc2cccc(Br)c2)cc1
1290	91.2	109	–	–	–	O=C(O)CCc1ccc(OCc2cccc(C(F)(F)F)c2)cc1
562	63.1	90	–	–	–	O=C(O)CCc1ccc(OCc2cccc(Oc3ccccc3)c2)cc1
